Test results reported in ChEMBL document CHEMBL5712070, “Discovery of a chemical probe for the L3MBTL3 methyllysine reader domain” (Nat Chem Biol, 2013).
Activity calls are given as the source filed them. The rule behind the calls is not given here.

What was measured:
[1] = biological target: T1, Lethal(3)malignant brain tumor-like protein 3 (Homo sapiens) (UniProt Q96JM7); experiment: Binding affinity to GFP-tagged full length L3MBTL3 (unknown origin) expressed in HEK293 cells assessed as co-localization with full length L3MBTL3; type: cell-based
T1 sequence (whole entry): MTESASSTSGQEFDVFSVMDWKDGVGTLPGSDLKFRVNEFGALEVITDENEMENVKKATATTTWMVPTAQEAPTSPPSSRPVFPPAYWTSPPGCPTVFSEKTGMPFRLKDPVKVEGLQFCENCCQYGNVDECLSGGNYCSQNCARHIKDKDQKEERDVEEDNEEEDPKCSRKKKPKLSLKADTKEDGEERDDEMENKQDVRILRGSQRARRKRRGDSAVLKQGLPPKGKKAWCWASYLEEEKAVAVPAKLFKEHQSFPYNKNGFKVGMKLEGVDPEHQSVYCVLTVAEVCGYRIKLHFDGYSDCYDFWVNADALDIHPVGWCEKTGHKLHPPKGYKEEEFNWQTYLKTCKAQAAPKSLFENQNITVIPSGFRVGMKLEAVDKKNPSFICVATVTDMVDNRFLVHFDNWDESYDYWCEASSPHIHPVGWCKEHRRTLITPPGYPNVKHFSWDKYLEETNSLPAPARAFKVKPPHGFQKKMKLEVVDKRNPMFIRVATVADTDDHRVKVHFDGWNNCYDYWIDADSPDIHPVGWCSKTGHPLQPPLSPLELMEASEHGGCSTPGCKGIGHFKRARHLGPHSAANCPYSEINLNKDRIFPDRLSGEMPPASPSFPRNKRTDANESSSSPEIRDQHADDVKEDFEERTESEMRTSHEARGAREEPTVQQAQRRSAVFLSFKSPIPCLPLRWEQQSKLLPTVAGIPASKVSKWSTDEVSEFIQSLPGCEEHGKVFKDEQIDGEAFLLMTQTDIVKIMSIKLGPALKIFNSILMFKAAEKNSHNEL

[2] = biological target: T1, Lethal(3)malignant brain tumor-like protein 3 (Homo sapiens); experiment: Binding affinity to GFP-tagged full length L3MBTL3 (unknown origin) expressed in HEK293 cells assessed as increase in protein mobility; type: cell-based
[3] = biological target: T1, Lethal(3)malignant brain tumor-like protein 3 (Homo sapiens); experiment: Inhibition of GFP-tagged full length L3MBTL3 (unknown origin) expressed in HEK293 cells assessed as disruption of foci formation by immunofluorescence assay; type: cell-based
How it was run: (§1)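 HEK293 cells seeded on coverslips, transfected 16–24 h after seeding with GFP-3MBT or GFP-FLMBT for 48 h; compounds at indicated concentrations for at least 24 h; Hoechst 33342 stain before spinning-disk confocal imaging; foci quantified by % GFP intensity function.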

[4] = biological target: T2, Lethal(3)malignant brain tumor-like protein 3 (Homo sapiens, UniProt Q96JM7); experiment: Binding affinity to L3MBTL3 (unknown origin) by ITC assay
T2 sequence (Q96JM7 whole entry): T1 sequence (whole entry)

[5] = biological target: T2, Lethal(3)malignant brain tumor-like protein 3; experiment: Inhibition of L3MBTL3 (unknown origin) using H4K20me2 peptide by Alpha-Screen methylated histone peptide competition assay
[6] = Cytotoxicity in HEK293T/17 cells assessed as effect on cell viability up to 100 uM incubated for 24 hrs by CellTiter-Glo luminescent cell viability assay; type: toxicity, cell-based; conditions: human, hek293t/17, 24 h
[7] = biological target: T1, Lethal(3)malignant brain tumor-like protein 3 (Homo sapiens); experiment: Inhibition of GFP-3MBT tagged L3MBTL3 (unknown origin) expressed in HEK293 cells assessed as reduction in recovery of fluorescence intensity up to 0.1 mM measured up to 60 secs by FRAP assay; type: cell-based; conditions: time <= 60.0 sec
How it was run: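 FRAP: HEK293 cells transfected with GFP-3MBT; inhibitor treatment 3–6 h; 488 nm laser bleaching then image acquisition every 2 s on laser scanning confocal microscope. Recovery fitted exponentially from 8–10 nuclei per condition; water as control; experiment repeated 3 independent times.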

[8] = biological target: T1, Lethal(3)malignant brain tumor-like protein 3 (Homo sapiens); experiment: Inhibition of GFP-3MBT tagged L3MBTL3 (unknown origin) expressed in HEK293 cells assessed as disruption of foci formation at 100 uM by immunofluorescence assay; type: cell-based; how it was run: as §1
[9] = biological target: T1, Lethal(3)malignant brain tumor-like protein 3 (Homo sapiens); experiment: Binding affinity to GFP-3MBT tagged L3MBTL3 (unknown origin) assessed as protein half life at 1 uM
[10] = biological target: T2, Lethal(3)malignant brain tumor-like protein 3; experiment: Binding affinity to GFP-3MBT tagged L3MBTL3 (unknown origin) assessed as diffusion coefficient at 1 uM (reference value: 0.1272 um2/s)
[11] = biological target: T2, Lethal(3)malignant brain tumor-like protein 3; experiment: Binding affinity to GFP-tagged full length L3MBTL3 (unknown origin) assessed as diffusion coefficient at 1 uM (reference value: 0.037549815 um2/s)
[12] = biological target: T1, Lethal(3)malignant brain tumor-like protein 3 (Homo sapiens); experiment: Binding affinity to flag-tagged full length L3MBTL3 (unknown origin) expressed in HEK293 cell lysates at 5 nmol by; type: subcellular

SMILES	Activity [1]	Activity [2]	inhibition [3]	Kd [4]	IC50 [5]	Activity [6]	inhibition [7]	inhibition [8]	T1/2 [9]	Diffusion coefficient [10]	Diffusion coefficient [11]	Activity [12]
CCN1C(=O)\C(=C/C=C/C=C2/N(CCC(=O)OCOC(C)=O)c3ccc(C(=O)OCOC(C)=O)cc3C2(C)C)C(=O)N(CCC(=O)NCCCCCCNC(=O)c2ccc(Nc3cc(C(=O)N4CCC(N5CCCC5)CC4)ccc3C(=O)N3CCC(N4CCCC4)CC3)cc2)C1=O	Active	Active	inactive									
O=C(c1ccc(C(=O)N2CCC(N3CCCCC3)CC2)cc1)N1CCC(N2CCCCC2)CC1				> 150 µM	> 10 µM	Non-Toxic	inactive	inactive	8.2 s	0.124 um2/s	0.036 um2/s	
O=C(CCCC[C@@H]1SC[C@@H]2NC(=O)N[C@@H]21)NCCOCCOCCOCCOCCOCCOCCOCCOCCOCCOCCOCCNC(=O)c1ccc(Nc2cc(C(=O)N3CCC(N4CCCC4)CC3)ccc2C(=O)N2CCC(N3CCCC3)CC2)cc1				0.35 µM								Active
